Measurements from PMC7686114 (Bioorganic chemistry, 2020).

How the values were obtained:
human recombinant PDE5 = human recombinant PDE5 (Homo sapiens, UniProt O76074); experiment: PDE5 inhibition, IMAP fluorescence polarization assay; format: biochemical; conditions: for inhibition at 50 µM: read-out: PDE5 % inh at 50 (μM); for PDE5 inhibitory activity (in words): SAR statement vs parent compound; for reduction in PDE5 inhibitory activity of pyrazole vs pyrazoline: compounds 34 and 35 compared to compounds 1 and 4
[1] = test system: intracellular cGMP levels in HEK293 cells; experiment: Luciferase cGMP biosensor assay; format: cell-based, human; conditions: for intracellular cGMP levels (luminescence), concentration dependence: pretreated with sodium nitroprusside
How it was run: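 HEK293 cells stably expressing a GloSensor cGMP-40F construct (human PDE5A GAF-A fused to firefly luciferase) were G418-selected. Cells were seeded at 6×10⁴/well and attached overnight in DMEM + 10% FBS at 37°C, 5% CO2. They were preincubated at room temperature in CO2-independent medium with 10% FBS and 5 mmol/L luciferin. 50 μM sodium nitroprusside was added together with test compound, and luminescence was read every minute for 1 h.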

Structure (SMILES) | inhibition at 50 µM (human recombinant PDE5) [%] | IC50 (human recombinant PDE5) [µM] | also measured
CCOc1ccc(C2CC(C(C)(C)C)=NN2c2ccc(C(=O)O)cc2)cc1 (centres unmarked) [Compound 19, 4-(3-(tert-Butyl)-5-(4-ethoxyphenyl)-4,5-dihydro-1H-pyrazol-1-yl)benzoic acid] | 95.3 |  | relative potency/efficacy in increasing intracellular cGMP levels ([1]; comparison among tadalafil, celecoxib, 11 and 19): substantially higher efficacy; intracellular cGMP levels (luminescence), concentration dependence [1]: concentration-dependent increase
CC(C)(C)C1=NN(c2ccc(C(=O)O)cc2)C(c2ccc([N+](=O)[O-])cc2)C1 (centres unmarked) [Compound 21, 4-(3-tert-Butyl-5-(4-nitrophenyl)-4,5-dihydro-1H-pyrazol-1-yl)benzoic acid] | 91 |  | 
CCOc1ccccc1C1CC(C(C)(C)C)=NN1c1ccc(C(=O)O)cc1 (centres unmarked) [Compound 18, 4-(3-(tert-Butyl)-5-(2-ethoxyphenyl)-4,5-dihydro-1H-pyrazol-1-yl)benzoic acid] | 42.5 | > 50 | 
CC(C)(C)C1=NN(c2ccc(C(=O)O)cc2)C(c2ccco2)C1 (centres unmarked) [Compound 27, 4-(3-tert-Butyl-5-(furan-2-yl)-4,5-dihydro-1H-pyrazol-1-yl)benzoic acid] | 23.6 |  | PDE5 inhibitory activity (in words) (human recombinant PDE5): detrimental to the activity
CC(C)(C)C1=NN(c2ccc(C(=O)O)cc2)C(c2ccc3ccccc3c2)C1 (centres unmarked) [Compound 26, 4-(3-(tert-Butyl)-5-(naphthalen-2-yl)-4,5-dihydro-1H-pyrazol-1-yl)benzoic acid] | 80 | 21.8 | 
CC(C)(C)C1=NN(c2ccc(C(=O)O)cc2)C(c2ccc(O)cc2)C1 (centres unmarked) [Compound 24, 4-(3-tert-Butyl-5-(4-hydroxyphenyl)-4,5-dihydro-1H-pyrazol-1-yl)benzoic acid] | 77.1 |  | 
COc1ccc(OC)c(C2CC(C(C)(C)C)=NN2c2ccc(C(=O)O)cc2)c1 (centres unmarked) [Compound 17, 4-(3-tert-Butyl-5-(2,5-dimethoxyphenyl)-4,5-dihydro-1H-pyrazol-1-yl)benzoic acid] | 47 | > 50 | 
CC(C)(C)C1=NN(c2ccc(C(=O)O)cc2)C(c2cccc(F)c2)C1 (centres unmarked) [Compound 3, 4-(3-(tert-Butyl)-5-(3-fluorophenyl)-4,5-dihydro-1H-pyrazol-1-yl)benzoic acid] | 94.4 | 3.7 | 
CC(C)(C)C1=NN(c2ccc(C(=O)O)cc2)C(c2c(Cl)cccc2Cl)C1 (centres unmarked) [Compound 13, 4-(3-(tert-Butyl)-5-(2,6-dichlorophenyl)-4,5-dihydro-1H-pyrazol-1-yl)benzoic acid] | 99.1 | 28.8 | 
CC(C)(C)C1=NN(c2ccccc2C(=O)O)C(c2ccc(Cl)cc2)C1 (centres unmarked) [Compound 30, 2-(3-tert-Butyl-5-(4-chlorophenyl)-4,5-dihydro-1H-pyrazol-1-yl)benzoic acid] | 46 |  | PDE5 inhibitory activity (in words) (human recombinant PDE5): diminished the activity
CC(C)(C)C1=NN(c2ccc(C(=O)O)cc2)C(c2cccc(Cl)c2)C1 (centres unmarked) [Compound 6, 4-(3-(tert-Butyl)-5-(3-chlorophenyl)-4,5-dihydro-1H-pyrazol-1-yl)benzoic acid] | 95.7 |  | 
CN1CC(=O)N2[C@H](c3ccc4c(c3)OCO4)c3[nH]c4ccccc4c3C[C@@H]2C1=O [Tadalafil, tadalafil, reference compound] |  |  | intracellular cGMP levels (luminescence), concentration dependence [1]: concentration-dependent increase
CC(C)(C)C1=NN(c2cccc(C(=O)O)c2)C(c2ccc(Cl)cc2)C1 (centres unmarked) [Compound 29, 3-(3-tert-Butyl-5-(4-chlorophenyl)-4,5-dihydro-1H-pyrazol-1-yl)benzoic acid] | 100 |  | fold reduction in PDE5 inhibitory potency compared to compound 7 (human recombinant PDE5; vs compound 7 (4-COOH, 4-chlorophenyl)): 3 fold
CC(C)(C)c1cc(-c2ccc(F)cc2)n(-c2ccc(C(=O)O)cc2)n1 [Compound 35, 4-(3-tert-Butyl-5-(4-fluorophenyl)-1H-pyrazol-1-yl) benzoic acid] | 75 | 31.3 | reduction in PDE5 inhibitory activity of pyrazole vs pyrazoline (human recombinant PDE5): 3–4 times
CC(C)(C)C1=NN(c2ccc(C(=O)O)cc2)C(c2ccc(Cl)cc2)C1 (centres unmarked) [Compound 7, 4-(3-tert-Butyl-5-(4-chlorophenyl)-4,5-dihydro-1H-pyrazol-1-yl)benzoic acid] | 85 | 3.3 | 

Second part, led by results:

inhibition at 50 µM (human recombinant PDE5) [%] | IC50 (human recombinant PDE5) [µM] | Structure (SMILES) | also measured
49.8 | > 50 | COc1ccccc1C1CC(C(C)(C)C)=NN1c1ccc(C(=O)O)cc1 (centres unmarked) [Compound 14, 4-(3-(tert-Butyl)-5-(2-methoxyphenyl)-4,5-dihydro-1H-pyrazol-1-yl)benzoic acid] | 
16 |  | CCOC(=O)c1ccc(N2N=C(C(C)(C)C)CC2c2cccc([N+](=O)[O-])c2)cc1 (centres unmarked) [Compound 37, Ethyl 4-(3-tert-butyl-5-(3-nitrophenyl)-4,5-dihydro-1H-pyrazol-1-yl)benzoate] | PDE5 inhibitory activity (in words) (human recombinant PDE5): diminished the PDE5 inhibitory activity
88 |  | CC(C)(C)C1=NN(c2ccc(C(=O)O)cc2)C(c2ccccc2)C1 (centres unmarked) [Compound 1, 4-(3-tert-Butyl-5-phenyl-4,5-dihydro-1H-pyrazol-1-yl)benzoic acid] | 
10.5 |  | CCOC(=O)c1ccc(N2N=C(C(C)(C)C)CC2c2ccc(Cl)cc2)cc1 (centres unmarked) [Compound 36, Ethyl 4-(3-tert-butyl-5-(4-chlorophenyl)-4,5-dihydro-1H-pyrazol-1-yl)benzoate] | PDE5 inhibitory activity (in words) (human recombinant PDE5): diminished the PDE5 inhibitory activity
75 | 13.8 | CC(C)(C)C1=NN(c2ccc(C(=O)O)cc2)C(c2ccc(C#N)cc2)C1 (centres unmarked) [Compound 23, 4-(3-tert-Butyl-5-(4-cyanophenyl)-4,5-dihydro-1H-pyrazol-1-yl)benzoic acid] | 
88 | 7.2 | CC(C)(C)C1=NN(c2ccc(C(=O)O)cc2)C(c2ccc(Br)cc2)C1 (centres unmarked) [Compound 10, 4-(5-(4-Bromophenyl)-3-tert-butyl-4,5-dihydro-1H-pyrazol-1-yl)benzoic acid] | 
85.8 |  | COc1ccc(C2CC(C(C)(C)C)=NN2c2ccc(C(=O)O)cc2)c(OC)c1 (centres unmarked) [Compound 16, 4-(3-tert-Butyl-5-(2,4-dimethoxyphenyl)-4,5-dihydro-1H-pyrazol-1-yl)benzoic acid] | 
80 | 7.7 | CC(C)(C)C1=NN(c2ccc(C(=O)O)cc2)C(c2ccc(F)cc2)C1 (centres unmarked) [Compound 4, 4-(3-tert-Butyl-5-(4-fluorophenyl)-4,5-dihydro-1H-pyrazol-1-yl)benzoic acid] | 
100 |  | CC(C)(C)C1=NN(c2ccc(C(=O)O)cc2)C(c2ccc(Cl)c(Cl)c2)C1 (centres unmarked) [Compound 12, 4-(3-(tert-Butyl)-5-(3,4-dichlorophenyl)-4,5-dihydro-1H-pyrazol-1-yl)benzoic acid] | 
86.3 |  | CC(C)(C)C1=NN(c2ccc(C(=O)O)cc2)C(c2ccccc2F)C1 (centres unmarked) [Compound 2, 4-(3-(tert-Butyl)-5-(2-fluorophenyl)-4,5-dihydro-1H-pyrazol-1-yl)benzoic acid] | 
95 |  | COc1ccc(C2CC(C(C)(C)C)=NN2c2ccc(C(=O)O)cc2)cc1 (centres unmarked) [Compound 15, 4-(3-tert-Butyl-5-(4-methoxyphenyl)-4,5-dihydro-1H-pyrazol-1-yl) benzoic acid] | fold increase in PDE5 inhibitory potency compared to methyl derivative 22 (human recombinant PDE5; vs compound 22): 4 fold
87.6 | 3.2 | CC(C)(C)C1=NN(c2ccc(C(=O)O)cc2)C(c2cccc([N+](=O)[O-])c2)C1 (centres unmarked) [Compound 20, 4-(3-tert-Butyl-5-(3-nitrophenyl)-4,5-dihydro-1H-pyrazol-1-yl)benzoic acid] | 
28.1 |  | CC(C)(C)C1=NN(c2ccc(C(=O)O)cc2)C(c2cccs2)C1 (centres unmarked) [Compound 28, 4-(3-tert-Butyl-5-(thiophen-2-yl)-4,5-dihydro-1H-pyrazol-1-yl)benzoic acid] | PDE5 inhibitory activity (in words) (human recombinant PDE5): detrimental to the activity
72 | 18.9 | CC(C)(C)c1cc(-c2ccccc2)n(-c2ccc(C(=O)O)cc2)n1 [Compound 34, 4-(3-tert-Butyl-5-phenyl-1H-pyrazol-1-yl)benzoic acid] | reduction in PDE5 inhibitory activity of pyrazole vs pyrazoline (human recombinant PDE5): 3–4 times
91.4 |  | CC(C)(C)C1=NN(c2ccc(C(=O)O)cc2)C(c2cccc(Br)c2)C1 (centres unmarked) [Compound 9, 4-(5-(3-Bromophenyl)-3-(tert-butyl)-4,5-dihydro-1H-pyrazol-1-yl)benzoic acid] | 
100 |  | CC(C)(C)C1=NN(c2ccc(C(=O)O)cc2)C(c2ccccc2Br)C1 (centres unmarked) [Compound 8, 4-(5-(2-Bromophenyl)-3-(tert-butyl)-4,5-dihydro-1H-pyrazol-1-yl)benzoic acid] | 
66.5 |  | Cc1ccc(-c2cc(C(F)(F)F)nn2-c2ccc(S(N)(=O)=O)cc2)cc1 [Celecoxib, celecoxib, reference compound] | 
100 |  | CC(C)(C)C1=NN(c2ccc(C(=O)O)cc2)C(c2ccccc2Cl)C1 (centres unmarked) [Compound 5, 4-(3-(tert-Butyl)-5-(2-chlorophenyl)-4,5-dihydro-1H-pyrazol-1-yl)benzoic acid] | 
100 | 35.6 | CC(C)(C)C1=NN(c2ccc(C(=O)O)cc2)C(c2ccc(-c3ccccc3)cc2)C1 (centres unmarked) [Compound 25, 4-(5-([1,1’-Biphenyl]-4-yl)-3-(tert-butyl)-4,5-dihydro-1H-pyrazol-1-yl)benzoic acid] | 
